# Test results reported in ChEMBL document CHEMBL4765453, “Phenanthrolinic analogs of quinolones show antibacterial activity against M. tuberculosis” (Eur J Med Chem, 2020).
# Tested on: Mycobacterium tuberculosis
# Assay: Antitubercular activity against FQ resistant Mycobacterium tuberculosis H37Rv harboring gyrA Ala-90-Val mutant measured after 7 days by resazurin microtiter assay
# Type: functional
# Conditions: time 7 day
# Summary of the method: (§1)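 Resazurin microtiter assay with two-fold drug dilutions in complete 7H9 broth. Exponential-phase cells are diluted to a final OD600 of 0.005 in 7H9 without Tween. Incubation is 7 days at 37°C, then 0.01% resazurin is added and plates are held 24 h more. MIC is the lowest concentration preventing the blue-to-pink change. Each MIC is determined three times in duplicate experiments.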
row,SMILES,MIC90 [µM]
1,CCOC(=O)c1cn(C)c2c(cc([N+](=O)[O-])c3cccnc32)c1=O,>50
2,Cn1cc(C(=O)O)c(=O)c2cc([N+](=O)[O-])c3cccnc3c21,5.28
3,COc1c(N2C[C@@H]3CCCN[C@@H]3C2)c(F)cc2c(=O)c(C(=O)O)cn(C3CC3)c12 [MOXIFLOXACIN],3.08
4,CCn1cc(C(=O)O)c(=O)c2ccc(C)nc21 [NALIDIXIC ACID],>50
5,CCn1cc(C(=O)O)c(=O)c2cc([N+](=O)[O-])c3cccnc3c21,11.68
6,CCOC(=O)c1cn(CC)c2c(cc([N+](=O)[O-])c3cccnc32)c1=O,>50
7,CC1COc2c(N3CCN(C)CC3)c(F)cc3c(=O)c(C(=O)O)cn1c23 (configuration not stated) [OFLOXACIN],13.8

# Tested on: Mycobacterium tuberculosis
# Assay: Antitubercular activity against FQ resistant Mycobacterium tuberculosis H37Rv harboring gyrA Asp-94-Gly mutant measured after 7 days by resazurin microtiter assay
# Type: functional
# Conditions: time 7 day
# Summary of the method: as §1
row,SMILES,MIC90 [µM]
1,CCOC(=O)c1cn(C)c2c(cc([N+](=O)[O-])c3cccnc32)c1=O,1.21
2,Cn1cc(C(=O)O)c(=O)c2cc([N+](=O)[O-])c3cccnc3c21,2.64
3,COc1c(N2C[C@@H]3CCCN[C@@H]3C2)c(F)cc2c(=O)c(C(=O)O)cn(C3CC3)c12 [MOXIFLOXACIN],3.08
4,CCn1cc(C(=O)O)c(=O)c2ccc(C)nc21 [NALIDIXIC ACID],>50
5,CCn1cc(C(=O)O)c(=O)c2cc([N+](=O)[O-])c3cccnc3c21,2.99
6,CCOC(=O)c1cn(CC)c2c(cc([N+](=O)[O-])c3cccnc32)c1=O,4.99
7,CC1COc2c(N3CCN(C)CC3)c(F)cc3c(=O)c(C(=O)O)cn1c23 (configuration not stated) [OFLOXACIN],13.8

# Tested on: Mycobacterium tuberculosis
# Assay: Antitubercular activity against FQ resistant Mycobacterium tuberculosis H37Rv harboring gyrA Gly-88-Cys mutant measured after 7 days by resazurin microtiter assay
# Type: functional
# Conditions: time 7 day
# Summary of the method: as §1
row,SMILES,MIC90 [µM]
1,CCOC(=O)c1cn(C)c2c(cc([N+](=O)[O-])c3cccnc32)c1=O,>50
2,Cn1cc(C(=O)O)c(=O)c2cc([N+](=O)[O-])c3cccnc3c21,2.64
3,COc1c(N2C[C@@H]3CCCN[C@@H]3C2)c(F)cc2c(=O)c(C(=O)O)cn(C3CC3)c12 [MOXIFLOXACIN],6.16
4,CCn1cc(C(=O)O)c(=O)c2ccc(C)nc21 [NALIDIXIC ACID],>50
5,CCn1cc(C(=O)O)c(=O)c2cc([N+](=O)[O-])c3cccnc3c21,11.68
6,CCOC(=O)c1cn(CC)c2c(cc([N+](=O)[O-])c3cccnc32)c1=O,>50
7,CC1COc2c(N3CCN(C)CC3)c(F)cc3c(=O)c(C(=O)O)cn1c23 (configuration not stated) [OFLOXACIN],27.6

# Tested on: Mycobacterium tuberculosis
# Assay: Antitubercular activity against FQ resistant Mycobacterium tuberculosis H37Rv harboring gyrA Ser-91-Pro mutant measured after 7 days by resazurin microtiter assay
# Type: functional
# Conditions: time 7 day
# Summary of the method: as §1
row,SMILES,MIC90 [µM]
1,CCOC(=O)c1cn(C)c2c(cc([N+](=O)[O-])c3cccnc32)c1=O,>50
2,Cn1cc(C(=O)O)c(=O)c2cc([N+](=O)[O-])c3cccnc3c21,5.28
3,COc1c(N2C[C@@H]3CCCN[C@@H]3C2)c(F)cc2c(=O)c(C(=O)O)cn(C3CC3)c12 [MOXIFLOXACIN],6.16
4,CCn1cc(C(=O)O)c(=O)c2ccc(C)nc21 [NALIDIXIC ACID],>50
5,CCn1cc(C(=O)O)c(=O)c2cc([N+](=O)[O-])c3cccnc3c21,11.68
6,CCOC(=O)c1cn(CC)c2c(cc([N+](=O)[O-])c3cccnc32)c1=O,>50
7,CC1COc2c(N3CCN(C)CC3)c(F)cc3c(=O)c(C(=O)O)cn1c23 (configuration not stated) [OFLOXACIN],27.6

# Tested on: Mycobacterium tuberculosis
# Assay: Antitubercular activity against FQ resistant Mycobacterium tuberculosis H37Rv harboring gyrA Ala-90-Val/gyrB Glu-540-Val mutant measured after 7 days by resazurin microtiter assay
# Type: functional
# Conditions: time 7 day
# Summary of the method: as §1
row,SMILES,MIC90 [µM]
1,CCOC(=O)c1cn(C)c2c(cc([N+](=O)[O-])c3cccnc32)c1=O,>50
2,Cn1cc(C(=O)O)c(=O)c2cc([N+](=O)[O-])c3cccnc3c21,5.28
3,COc1c(N2C[C@@H]3CCCN[C@@H]3C2)c(F)cc2c(=O)c(C(=O)O)cn(C3CC3)c12 [MOXIFLOXACIN],6.16
4,CCn1cc(C(=O)O)c(=O)c2ccc(C)nc21 [NALIDIXIC ACID],>50
5,CCn1cc(C(=O)O)c(=O)c2cc([N+](=O)[O-])c3cccnc3c21,11.68
6,CCOC(=O)c1cn(CC)c2c(cc([N+](=O)[O-])c3cccnc32)c1=O,>50
7,CC1COc2c(N3CCN(C)CC3)c(F)cc3c(=O)c(C(=O)O)cn1c23 (configuration not stated) [OFLOXACIN],27.6

# Tested on: Mycobacterium tuberculosis
# Assay: Antitubercular activity against FQ resistant Mycobacterium tuberculosis H37Rv harboring gyrA Asp-94-Gly/gyrB Asp-500-Asn mutant measured after 7 days by resazurin microtiter assay
# Type: functional
# Conditions: time 7 day
# Summary of the method: as §1
row,SMILES,MIC90 [µM]
1,CCOC(=O)c1cn(C)c2c(cc([N+](=O)[O-])c3cccnc32)c1=O,>50
2,Cn1cc(C(=O)O)c(=O)c2cc([N+](=O)[O-])c3cccnc3c21,5.28
3,COc1c(N2C[C@@H]3CCCN[C@@H]3C2)c(F)cc2c(=O)c(C(=O)O)cn(C3CC3)c12 [MOXIFLOXACIN],6.16
4,CCn1cc(C(=O)O)c(=O)c2ccc(C)nc21 [NALIDIXIC ACID],>50
5,CCn1cc(C(=O)O)c(=O)c2cc([N+](=O)[O-])c3cccnc3c21,5.84
6,CCOC(=O)c1cn(CC)c2c(cc([N+](=O)[O-])c3cccnc32)c1=O,>50
7,CC1COc2c(N3CCN(C)CC3)c(F)cc3c(=O)c(C(=O)O)cn1c23 (configuration not stated) [OFLOXACIN],27.6
